Measured values taken from ChEMBL document CHEMBL4477258, “Ca-asp bound X-ray structure and inhibition of Bacillus anthracis dihydroorotase (DHOase)” (Bioorg Med Chem, 2016).
pKd: −log10 of the molar value. Active and inactive are the calls of the source. No cut-off for these calls is given here.

How the values were obtained:
Dihydroorotase [1] = target: T1, Dihydroorotase (Bacillus anthracis, UniProt Q81WF0); experiment: (§1) Binding affinity to Bacillus anthracis Sterne His-tagged DHOase expressed in Escherichia coli BL21(DE3) Gold cells in presence of N-carbamyl-L-aspartate by surface plasmon resonance analysis; set-up: species or system Bacillus anthracis str. Sterne; conditions: for pKd: read-out: Kd
T1 sequence (Q81WF0 whole entry): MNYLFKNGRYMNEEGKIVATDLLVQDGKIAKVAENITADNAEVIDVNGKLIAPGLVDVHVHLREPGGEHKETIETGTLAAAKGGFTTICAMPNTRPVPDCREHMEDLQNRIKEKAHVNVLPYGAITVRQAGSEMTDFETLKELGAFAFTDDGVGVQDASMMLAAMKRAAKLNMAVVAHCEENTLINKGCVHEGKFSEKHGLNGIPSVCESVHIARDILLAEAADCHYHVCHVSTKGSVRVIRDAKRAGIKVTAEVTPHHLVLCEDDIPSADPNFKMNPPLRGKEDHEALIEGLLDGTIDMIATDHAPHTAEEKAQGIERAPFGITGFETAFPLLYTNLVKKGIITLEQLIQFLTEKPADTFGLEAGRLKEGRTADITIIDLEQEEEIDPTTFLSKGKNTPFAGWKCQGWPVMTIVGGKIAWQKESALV
Procedure, shortened: (§2)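 His-tag-cleaved DHOase immobilized on a CM5 chip, with a blank reference channel. Compounds run at 0–200 μM (2-fold dilutions) at 25 °C, 10 μL/min, in PBS-P with 2% DMSO, 0.5 mM TCEP and 1 mM Ca-asp. KD taken from steady-state affinity fit. SD from three independent experiments.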

[2] = target: T2, Dihydroorotase (Bacillus anthracis) (UniProt Q81WF0); experiment: Inhibition of Bacillus anthracis Sterne His-tagged DHOase expressed in Escherichia coli BL21(DE3) Gold cells using DHO as substrate assessed as enzyme activity at 25 or 400 uM preincubated for 10 mins followed by substrate addition measured after 30 mins by DAMO-TSC reagent based colorimetric assay relative to control; set-up: scale not given: the % may be the effect or the level left; conditions: Bacillus anthracis str. Sterne
T2 sequence (whole entry): T1 sequence (Q81WF0 whole entry)
Procedure, shortened: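 Reverse reaction run in duplicate. Fragments at 400 μM or compounds at 25 μM final, 10 min at room temperature. 10 μL of 320 μM DHO added, 30 min reaction, quenched with acidic DAMO-TSC. Colour developed 16 h in the dark, A540 read.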

Dihydroorotase [3] = target: T1, Dihydroorotase; experiment: Binding affinity to Bacillus anthracis Sterne His-tagged DHOase expressed in Escherichia coli BL21(DE3) Gold cells by surface plasmon resonance analysis; set-up: species or system Bacillus anthracis str. Sterne; conditions: for pKd: read-out: Kd
Procedure, shortened: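 His-tag-cleaved DHOase amine-coupled to a CM5 chip at pH 4.5. Ethanolamine-blocked channel used as reference. Compounds run at 0–200 μM (2-fold dilutions) in PBS-P with 2% DMSO and 0.5 mM TCEP, at 10 μL/min and 25 °C. KD taken from steady-state affinity fit of equilibrium response. SD from three independent experiments.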

[4] = target: T2, Dihydroorotase (Bacillus anthracis); experiment: Binding affinity to Bacillus anthracis Sterne His-tagged DHOase expressed in Escherichia coli BL21(DE3) Gold cells assessed as change in melting temperature at 400 uM incubated for 10 mins by SYPRO orange dye based fluorescence thermal shift assay; conditions: Bacillus anthracis str. Sterne
Procedure, shortened: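 Histidine-tagged DHOase at 5 μM final in 50 mM MES pH 6.5, 0.01% CHAPS, 150 mM NaCl, 2 mM TCEP. Fragment added at 400 μM final and incubated 10 min at room temperature, then SYPRO Orange at 10X diluted from 5000X stock. Heated 25 to 95 °C at […], fluorescence read at ex/em 470/623 nm. Tm shift >2 °C scored as a hit.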

[5] = target: T2, Dihydroorotase (Bacillus anthracis); experiment: as §1; conditions: Bacillus anthracis str. Sterne; procedure, shortened: as §2

How did the pKd (Dihydroorotase [1]) turn out when `COc1ccc2[nH]c3c(c2c1)CCNC31CCOCC1` was run?
Its pKd is 3.50.

What about the Activity [2] of the same compound?
Its Activity is less than 50%.

And the pKd (Dihydroorotase [3])?
The pKd was 3.42.

And the ΔTm [4]?
Its ΔTm is greater than 2 °C.

With `CCC(=O)Nc1cc(OC)cc(OC)c1` as the compound, how does the pKd (Dihydroorotase [1]) read?
The pKd was 3.55.

What about the Activity [2] of the same compound?
Its Activity is less than 50%.

What about the pKd (Dihydroorotase [3]) of the same compound?
Its pKd is 3.80.

And the ΔTm [4]?
The ΔTm was greater than 2 °C.

How did the pKd (Dihydroorotase [1]) turn out when `COc1ccc2[nH]c3c(c2c1)CCNC3(NC#N)SC` (stereo not drawn) was run?
Its pKd is 3.84.

And the pKd (Dihydroorotase [3])?
Its pKd is 3.92 to 4.68.

`CCC1NCCn2cccc21` (stereo not drawn) was tested. Which Activity [5] did it give?
The Activity was “Active”.

And the Activity [2]?
The Activity was less than 50%.

What about the pKd (Dihydroorotase [3]) of the same compound?
Its pKd is 3.48 to 4.17.

And the ΔTm [4]?
The ΔTm was greater than 2 °C.

How did the Activity [5] turn out when `CCS(=O)(=O)N(C)c1ccc(C(=O)N2CCCC2)cc1` was run?
The Activity was “Active”.

What about the Activity [2] of the same compound?
The Activity was less than 50%.

What about the pKd (Dihydroorotase [3]) of the same compound?
Its pKd is 3.48 to 4.17.

What about the ΔTm [4] of the same compound?
Its ΔTm is greater than 2 °C.

What does the source list for `COc1ccc2[nH]c3c(c2c1)CN(C(C)=O)CC3`?
pKd (Dihydroorotase [1]): 3.67; Activity [2]: < 50%; pKd (Dihydroorotase [3]): 3.69; ΔTm [4]: > 2 °C

How did the pKd (Dihydroorotase [1]) turn out when `CSC1(NC#N)NCCc2c1[nH]c1ccc(F)cc21` (stereo not drawn) was run?
Its pKd is less than 3.00.

And the Activity [2]?
The Activity was less than 50%.

What about the ΔTm [4] of the same compound?
Its ΔTm is greater than 2 °C.

Which Kd (Dihydroorotase [1]) does the source give for `Cc1ccc2[nH]c3c(c2c1)CCNC3` here?
The Kd was “Not Active”.

And the Kd (Dihydroorotase [3])?
Its Kd is “Not Active”.

With `COc1ccc2[nH]c(CN)cc2c1` as the compound, how does the Kd (Dihydroorotase [3]) read?
Its Kd is “Not Active”.

How did the pKd (Dihydroorotase [1]) turn out when `COc1ccc2[nH]c3c(c2c1)CCNC3` was run?
The pKd was 3.17.

And the pKd (Dihydroorotase [3])?
The pKd was 3.23.

How did the pKd (Dihydroorotase [1]) turn out when `CCC(=O)Nc1ccc(OC)cc1OC` was run?
Its pKd is 3.77.

And the Activity [2]?
Its Activity is less than 50%.

And the pKd (Dihydroorotase [3])?
Its pKd is 3.77.

What about the ΔTm [4] of the same compound?
Its ΔTm is greater than 2 °C.

For `Cn1ccc2c(CO)cccc21`, which Activity [5] is on record?
The Activity was “Active”.

What about the Activity [2] of the same compound?
The Activity was less than 50%.

What about the pKd (Dihydroorotase [3]) of the same compound?
Its pKd is 3.48 to 4.17.

And the ΔTm [4]?
The ΔTm was greater than 2 °C.
